pIC50: −log10 of the molar value. Activity calls are given as the source filed them. The calls are words filed in the database; no cut-off is given here.
What was measured:
[1] = species: Sus scrofa; assay: (§1) Inhibition of tubulin polymerization in porcine brain at 10 uM after 60 mins by fluorescence assay
Outline: (§2)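 Cell-free kit assay using porcine brain tubulin (2 mg/mL) in 80 mM PIPES pH 6.9 with 2.0 mM MgCl2, 0.5 mM EGTA, 1.0 mM GTP and glycerol; compound at 10 µM final, nocodazole as positive control. Polymerization tracked over time as fluorescence of a reporter incorporated into microtubules (ex 360 nm, em 440 nm), with inhibition relative to control.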

[2] = as §1; parameters: species or system Sus scrofa; outline: as §2
[3] = tested on: HGC-27; assay: Cytotoxicity against human HGC27 cells assessed as inhibition of cell viability after 48 hrs by MTT assay; type: functional, cell-based; settings: HGC-27, 48 h
Outline: (§3)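 Cells were seeded at 2.5‒5 x 10^3 per well in DMEM or RPMI with 10% FBS and grown 24 h at 37 °C under CO2. Compounds diluted in medium were added alongside vehicle control for 48 h. MTT (0.5 mg/mL) was added for 4 h, formazan dissolved in DMSO and absorbance read at 570 nm. IC50 is the concentration giving 50% loss of viability; mean ± SD of three experiments, each in triplicate.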

[4] = Selectivity index, ratio of IC50 for human RWPE1 cells to IC50 for human PC3 cells; type: toxicity; settings: RWPE1 cells versus PC3 cells, read-out: Ratio IC50
[5] = tested on: PC-3; assay: Cell cycle arrest in human PC3 cells assessed as accumulation at subG1 phase at 1 uM after 24 hrs by propidium iodide staining-based flow cytometric method (reference value: 0.38%); type: functional
[6] = tested on: PC-3; assay: Induction of apoptosis in human PC3 cells assessed as late apoptotic cells at 2 uM after 24 hrs by FITC-annexin V/propidium iodide staining-based flow cytometric method (reference value: 5.75%); type: functional
[7] = tested on: PC-3; assay: Induction of apoptosis in human PC3 cells assessed as appearance of horse-shoe shaped nuclei at 1 to 2 uM after 48 hrs by DAPI staining-based fluorescence microscopic method; type: functional, cell-based
Outline: (§4)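 PC-3 cells (25000/well) adhered overnight, then treated 48 h at 1 or 2 µM. After PBS wash, fixed 20 min in 4% neutral buffered formalin, permeabilized 5 min with 0.2% Triton X, and stained 10 min at room temperature with DAPI (1 µg/mL). Nuclei viewed by fluorescence microscopy (ex 350 nm, em 460 nm, 200x).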

[8] = tested on: 4T1; assay: Cytotoxicity against mouse 4T1 cells assessed as inhibition of cell viability after 48 hrs by MTT assay; type: functional, cell-based; settings: 4T1, 48 h; outline: as §3
[9] = tested on: PC-3; assay: Induction of apoptosis in human PC3 cells assessed as appearance of horse-shoe shaped nuclei at 2 uM after 48 hrs by acridine orange/ethidium bromide staining-based fluorescence inverted microscopic method; type: functional, cell-based
Outline: (§5)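 PC-3 cells (25000/well) grown 24 h, then exposed 48 h to 0.5, 1 or 2 µM with DMSO control. After PBS wash, stained with acridine orange and ethidium bromide (10 µg/mL each) and imaged at once by fluorescence inverted microscopy (ex 488 nm, em 530 nm, 200x).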

[10] = tested on: PC-3; assay: Induction of apoptosis in human PC3 cells assessed as apoptotic body formation at 1 uM after 48 hrs by acridine orange/ethidium bromide staining-based fluorescence inverted microscopic method; type: functional, cell-based; outline: as §5
[11] = tested on: PC-3; assay: Induction of apoptosis in human PC3 cells assessed as blebbing of cell membrane at 0.5 uM after 48 hrs by acridine orange/ethidium bromide staining-based fluorescence inverted microscopic method; type: functional; outline: as §5
[12] = tested on: PC-3; assay: Induction of apoptosis in human PC3 cells assessed as chromatin condensation at 0.5 uM after 48 hrs by acridine orange/ethidium bromide staining-based fluorescence inverted microscopic method; type: functional, cell-based; outline: as §5
[13] = tested on: PC-3; assay: Induction of apoptosis in human PC3 cells assessed as necrotic cells at 2 uM after 24 hrs by FITC-annexin V/propidium iodide staining-based flow cytometric method (reference value: 0.32%); type: functional
[14] = tested on: NCI-H460; assay: Potency index, ratio of curcumin IC50 to test compound IC50 for human NCI-H460 cells; type: functional
[15] = tested on: PC-3; assay: Induction of apoptosis in human PC3 cells assessed as early apoptotic cells at 2 uM after 24 hrs by FITC-annexin V/propidium iodide staining-based flow cytometric method (reference value: 7.62%); type: functional
[16] = tested on: DU-145; assay: Potency index, ratio of curcumin IC50 to test compound IC50 for human DU145 cells; type: functional
[17] = tested on: PC-3; assay: Cell cycle arrest in human PC3 cells assessed as accumulation at G2/M phase at 1 uM after 24 hrs by propidium iodide staining-based flow cytometric method (reference value: 33.13%); type: functional
[18] = tested on: PC-3; assay: Induction of mitochondrial membrane depolarization in human PC3 cells after 24 hrs by JC1 staining-based flow cytometric method; type: functional, cell-based
[19] = tested on: PC-3; assay: Induction of apoptosis in human PC3 cells assessed as nuclei fragmentation at 1 to 2 uM after 48 hrs by DAPI staining-based fluorescence microscopic method; type: functional, cell-based; outline: as §4
[20] = tested on: PC-3; assay: Cell cycle arrest in human PC3 cells assessed as accumulation at G2/M phase at 2 uM after 24 hrs by propidium iodide staining-based flow cytometric method (reference value: 33.13%); type: functional
[21] = tested on: PC-3; assay: Cell cycle arrest in human PC3 cells assessed as accumulation at S phase at 1 uM after 24 hrs by propidium iodide staining-based flow cytometric method (reference value: 8.08%); type: functional
[22] = tested on: HeLa; assay: Cytotoxicity against human HeLa cells assessed as inhibition of cell viability after 48 hrs by MTT assay; type: functional, cell-based; outline: as §3
[23] = tested on: PC-3; assay: Cell cycle arrest in human PC3 cells assessed as accumulation at G0/G1 phase at 2 uM after 24 hrs by propidium iodide staining-based flow cytometric method (reference value: 58.41%); type: functional
[24] = tested on: PC-3; assay: Potency index, ratio of curcumin IC50 to test compound IC50 for human PC3 cells; type: functional
[25] = tested on: PC-3; assay: Induction of apoptosis in human PC3 cells assessed as early apoptotic cells at 4 uM after 24 hrs by FITC-annexin V/propidium iodide staining-based flow cytometric method (reference value: 7.62%); type: functional
[26] = tested on: PC-3; assay: Cell cycle arrest in human PC3 cells assessed as accumulation at G0/G1 phase at 1 uM after 24 hrs by propidium iodide staining-based flow cytometric method (reference value: 58.41%); type: functional
[27] = tested on: RWPE-1; assay: Cytotoxicity against human RWPE1 cells assessed as inhibition of cell viability after 48 hrs by MTT assay; type: cell-based; settings: RWPE-1, 48 h; outline: as §3
[28] = species: Sus scrofa; assay: Inhibition of tubulin polymerization in porcine brain at 10 uM after 60 mins by fluorescence assay relative to control; outline: as §2
[29] = tested on: PC-3; assay: Induction of apoptosis in human PC3 cells assessed as necrotic cells at 4 uM after 24 hrs by FITC-annexin V/propidium iodide staining-based flow cytometric method (reference value: 0.32%); type: functional
[30] = tested on: DU-145; assay: Cytotoxicity against human DU145 cells assessed as inhibition of cell viability after 48 hrs by MTT assay; type: functional, cell-based; settings: DU-145, 48 h; outline: as §3
[31] = tested on: PC-3; assay: Induction of mitochondrial membrane depolarization in human PC3 cells at 2 uM after 24 hrs by JC1 staining-based flow cytometric method (reference value: 11.9%); type: functional
[32] = tested on: PC-3; assay: Induction of mitochondrial membrane depolarization in human PC3 cells at 4 uM after 24 hrs by JC1 staining-based flow cytometric method (reference value: 11.9%); type: functional
[33] = tested on: PC-3; assay: Cell cycle arrest in human PC3 cells assessed as accumulation at S phase at 2 uM after 24 hrs by propidium iodide staining-based flow cytometric method (reference value: 8.08%); type: functional

In the case of `COc1cc(OC)c(/C=C/C(=O)/C=C/c2nc3ccccn3c2-c2ccc(F)c(F)c2)c(OC)c1`, the inhibition [1] was “Dose-dependent effect”, the pIC50 [2] was 5.07 and the pIC50 [3] was 5.66. The selectivity ratio [4] was 2, the Activity [5] was 0.57% and the Activity [6] was 27.94%. The Activity [7] was “Active”, the pIC50 [8] was 5.77 and the Activity [9] was “Active”. The Activity [10] was “Active”, the Activity [11] was “Active” and the Activity [12] was “Active”. The Activity [13] was 1.32%, the “Ratio IC50” value [14] was 6.5 and the Activity [15] was 3.4%. For the same compound, the “Ratio IC50” value [16] was 11.1, the Activity [17] was 44.65% and the Activity [18] was “Dose-dependent effect”. The Activity [19] was “Active”, the Activity [20] was 55.84% and the Activity [21] was 9.97%. For the same compound, the pIC50 [22] was 5.60, the Activity [23] was 32.66% and the “Ratio IC50” value [24] was 8.9. The Activity [25] was 7.3%, the Activity [26] was 44.87% and the pIC50 [27] was 5.37. For the same compound, the inhibition [28] was 51.8%, the Activity [29] was 3.12% and the pIC50 [30] was 5.53. The Activity [31] was 23.67%, the Activity [32] was 52.3% and the Activity [33] was 0.76%.
